Legend:
[1] = target: GABA-A receptor; anion channel (Rattus norvegicus) (UniProt O09028+P15431+P18506+P18508+P19969+P20236+P23574+P23576+P28471+P28473+P30191+P62813+P63079+P63138+Q91ZM7+Q9ES14); assay: Relative binding to GABA-A receptor in the presence and absence of GABA; assay type: protein-complex assay
Outline: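 GABA shift ratio is IC50 without GABA divided by IC50 with GABA. Both were measured as [3H]Ro15-1788 (1 nM) displacement in washed rat cortical membranes, 1 h at 0–4 °C, with filtration and scintillation counting. The GABA arm also contained NaCl (400 mM) and GABA (200 mM, as printed). Curves used 10 concentrations in triplicate.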

[2] = target: GABA-A receptor; anion channel; assay: Specific binding of [3H]Ro-151788 to GABA-A Benzodiazepine receptor in rat cortex
Outline: (§1)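 Rat brain (Sprague-Dawley) cortex homogenized in 50 mM Tris-citrate pH 7.4, centrifuged at 20000g, washed five times and stored at -80 °C. About 0.12 mg protein was incubated with [3H]Ro15-1788 (1 nM final) for 1 h at 0–4 °C. Nonspecific binding was defined with 10 μM Ro14-7437. Bound label was separated by filtration and counted by scintillation. IC50 was taken from 10-concentration curves run in triplicate.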

[3] = target: GABA-A receptor; anion channel; assay: Partial agonistic activity against specific binding of [3H]-Ro-15-1788 to GABA-A Benzodiazepine receptor in rat cortex; outline: as §1

SMILES	Ratio [1]	IC50 [2]	IC50 [3]
O=c1c2cnc3ccccc3c2[nH]n1-c1cccc(Cl)c1	1.7	3.9 nM	
COc1ccc2ncc3c(=O)n(-c4ccccc4)[nH]c3c2c1	0.91	0.38 nM	
O=c1c2cnc3ccc(Cl)cc3c2[nH]n1-c1ccccc1	1.1	0.24 nM	
O=c1c2cnc3ccccc3c2[nH]n1-c1ccccc1Cl	1	70 nM	
COc1cccc(-n2[nH]c3c(cnc4ccccc43)c2=O)c1	1.1	0.58 nM	
COc1ccc(-n2nc3c4ccccc4[nH]cc-3c2=O)cc1	0.94		0.38 nM
O=C1C2C=Nc3ccccc3C2=NN1c1ccc(Cl)cc1 (stereo not drawn) [CGS-9896]	1.07		0.56 nM
O=C1C2C=Nc3ccccc3C2=NN1c1ccccc1 (stereo not drawn) [CGS-8216]	0.99		0.13 nM

More lines, in order of falling IC50 [2], values ahead:

Ratio [1]	IC50 [2]	IC50 [3]	SMILES
	990 nM		COc1ccccc1-n1[nH]c2c(cnc3ccccc32)c1=O
1.34	8 nM		O=c1c2cnc3ccc(Cl)cc3c2[nH]n1-c1ccccc1Cl
1.47	4 nM		O=c1c2cnc3ccc(Cl)cc3c2[nH]n1-c1ccc(Cl)cc1
0.97	2.1 nM		COc1ccc2c(c1)ncc1c(=O)n(-c3ccccc3)[nH]c12

From ChEMBL document CHEMBL1126709, “Structure-activity relationship studies at the benzodiazepine receptor (BZR): a comparison of the substitutent effects of pyrazoloquinolinone analogs” (J Med Chem, 1993)
